Common to all, as to assay type: functional
For assay [1], the system named is Staphylococcus aureus. Kind of assay: Antimicrobial activity against tetracycline-susceptible Staphylococcus aureus isolate 101 by CLSI dilution method.
Assay [2] has as its system Staphylococcus aureus. Nature of the assay: Antimicrobial activity against methicillin-, tetracycline-resistant Staphylococcus aureus isolate 161 harboring tetM gene by CLSI dilution method.
For assay [3], the system named is Staphylococcus aureus. Kind of assay: Antimicrobial activity against tetracycline-resistant Staphylococcus aureus isolate 158 harboring tetK gene by CLSI dilution method.
Assay [4] has as its system Enterococcus faecalis. Kind of assay: Antimicrobial activity against tetracycline-susceptible Enterococcus faecalis isolate 103 by CLSI dilution method. The method in brief: (§1)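 Broth microdilution per CLSI in fresh cation-adjusted Mueller Hinton broth, kept at 4 °C before testing, with defibrinated horse blood added as appropriate. Strains were from ATCC. MIC in µg/mL. Runs were accepted when comparator antibiotics against ATCC quality-control strains fell within recommended ranges.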

Assay [5] has as its system Enterococcus faecalis. Nature of the assay: Antimicrobial activity against tetracycline-resistant Enterococcus faecalis isolate 159 harboring […] gene by CLSI dilution method.
Assay [6] has as its system Streptococcus pneumoniae. Nature of the assay: Antimicrobial activity against tetracycline-susceptible Streptococcus pneumoniae isolate 106 by CLSI dilution method. The method in brief:
as §1

In assay [7] the test system is Streptococcus pneumoniae. Nature of the assay: Antimicrobial activity against tetracycline-resistant Streptococcus pneumoniae isolate 160 harboring tetM gene by CLSI dilution method.
The subject of assay [8] is Escherichia coli. Nature of the assay: Antimicrobial activity against tetracycline-susceptible Escherichia coli isolate 107 by CLSI dilution method. The method in brief: as §1
In assay [9] the test system is Escherichia coli. Nature of the assay: Antimicrobial activity against tetracycline-resistant Escherichia coli isolate 155 harboring tetA gene by CLSI dilution method.
The test system of another assay is Acinetobacter baumannii. Nature of the assay: Antimicrobial activity against tetracycline-susceptible Acinetobacter baumannii isolate 110 by CLSI dilution method. The method in brief: as §1
The subject of the next assay is Pseudomonas aeruginosa. Nature of the assay: Antimicrobial activity against tetracycline-susceptible Pseudomonas aeruginosa isolate 111 by CLSI dilution method. The method in brief:
as §1

For the next assay, the system named is Enterobacter cloacae. Kind of assay: Antimicrobial activity against tetracycline-susceptible Enterobacter cloacae isolate 108 by CLSI dilution method. In a few lines: as §1
Assay [10] has as its system Klebsiella pneumoniae. Nature of the assay: Antimicrobial activity against tetracycline-susceptible Klebsiella pneumoniae isolate 109 by CLSI dilution method. The method in brief:
as §1

The subject of assay [11] is Klebsiella pneumoniae. Kind of assay: Antimicrobial activity against tetracycline-resistant Klebsiella pneumoniae isolate 153 harboring tetA gene by CLSI dilution method.

These results are taken from ChEMBL document CHEMBL1781932 (J Med Chem, 2011).

The structures appear in SMILES notation. ≈ marks a conversion by molar mass, not a printed value. A value given as a limit tells only on which side of the number the result lay.

Usually MIC stands for the lowest concentration found to suppress growth. A high value points to a need for much substance. Regarding `CN(C)[C@@H]1C(O)=C(C(N)=O)C(=O)[C@@]2(O)C(O)=C3C(=O)c4c(cc5ccc(CN6CC(O)C6)cc5c4O)C[C@H]3C[C@@H]12`, the minimal inhibitory concentration (MIC) in the assay on Staphylococcus aureus [1] stood at 0.5 µg/mL (≈ 0.91 µM); against Staphylococcus aureus [2], 4 µg/mL (≈ 7.28 µM); against Staphylococcus aureus [3], 1 µg/mL (≈ 1.82 µM); against Enterococcus faecalis [4] it was 0.5 µg/mL (≈ 0.91 µM); with Enterococcus faecalis [5] it was 4 µg/mL (≈ 7.28 µM); against Streptococcus pneumoniae [6], 0.0625 µg/mL (≈ 0.114 µM). For the same compound, the minimal inhibitory concentration (MIC) is 0.5 µg/mL (≈ 0.91 µM) in the assay with Streptococcus pneumoniae [7]; 1 µg/mL (≈ 1.82 µM) in the assay with Escherichia coli [8]; 8 µg/mL (≈ 14.6 µM) in the assay on Escherichia coli [9]; 4 µg/mL (≈ 7.28 µM) in the assay with Acinetobacter baumannii; 32 µg/mL (≈ 58.2 µM) against Pseudomonas aeruginosa; 2 µg/mL (≈ 3.64 µM) against Enterobacter cloacae. Besides, the results for the minimum inhibitory concentration (MIC) in the assay with Klebsiella pneumoniae [10] and in the assay with Klebsiella pneumoniae [11] were 4 µg/mL (≈ 7.28 µM) and 8 µg/mL (≈ 14.6 µM), respectively.
Take `COC1CN(Cc2ccc3cc4c(c(O)c3c2)C(=O)C2=C(O)[C@]3(O)C(=O)C(C(N)=O)=C(O)[C@@H](N(C)C)[C@@H]3C[C@@H]2C4)C1`: the MIC against Staphylococcus aureus [1] amounted to 1 µg/mL (≈ 1.77 µM); in the assay with Staphylococcus aureus [2], 4 µg/mL (≈ 7.1 µM); against Staphylococcus aureus [3], 0.5 µg/mL (≈ 0.887 µM); in the assay on Enterococcus faecalis [4] it was 1 µg/mL (≈ 1.77 µM); in the assay with Enterococcus faecalis [5], 8 µg/mL (≈ 14.2 µM); with Streptococcus pneumoniae [6] it was 0.0625 µg/mL (≈ 0.111 µM). For the same compound, the MIC was 0.5 µg/mL (≈ 0.887 µM) against Streptococcus pneumoniae [7]; 2 µg/mL (≈ 3.55 µM) against Escherichia coli [8]; 16 µg/mL (≈ 28.4 µM) in the assay on Escherichia coli [9]; 2 µg/mL (≈ 3.55 µM) in the assay on Acinetobacter baumannii; > 32 µg/mL with Pseudomonas aeruginosa; 8 µg/mL (≈ 14.2 µM) in the assay on Enterobacter cloacae. Moreover, the results for the minimal inhibitory concentration (MIC) against Klebsiella pneumoniae [10] and against Klebsiella pneumoniae [11] were 4 µg/mL (≈ 7.1 µM) and 16 µg/mL (≈ 28.4 µM), respectively.
On to `CC(=O)NC1CN(Cc2ccc3cc4c(c(O)c3c2)C(=O)C2=C(O)[C@]3(O)C(=O)C(C(N)=O)=C(O)[C@@H](N(C)C)[C@@H]3C[C@@H]2C4)C1`, for which the MIC with Staphylococcus aureus [1] amounted to 2 µg/mL (≈ 3.39 µM); with Staphylococcus aureus [2], 8 µg/mL (≈ 13.5 µM); against Staphylococcus aureus [3], 2 µg/mL (≈ 3.39 µM); in the assay on Enterococcus faecalis [4] it was 2 µg/mL (≈ 3.39 µM); in the assay with Enterococcus faecalis [5], 16 µg/mL (≈ 27.1 µM); against Streptococcus pneumoniae [6] it was 0.25 µg/mL (≈ 0.423 µM). Further, the MIC against Streptococcus pneumoniae [7] is 2 µg/mL (≈ 3.39 µM); in the assay on Escherichia coli [8] it was 4 µg/mL (≈ 6.77 µM); with Escherichia coli [9], 16 µg/mL (≈ 27.1 µM); against Acinetobacter baumannii, 16 µg/mL (≈ 27.1 µM); in the assay on Pseudomonas aeruginosa, > 32 µg/mL; against Enterobacter cloacae, 8 µg/mL (≈ 13.5 µM). The minimal inhibitory concentration (MIC) against Klebsiella pneumoniae [10] and against Klebsiella pneumoniae [11] was 16 µg/mL (≈ 27.1 µM) throughout.
Regarding `CN(C)[C@@H]1C(O)=C(C(N)=O)C(=O)[C@@]2(O)C(O)=C3C(=O)c4c(cc5ccc(CN6CC(F)(F)C6)cc5c4O)C[C@H]3C[C@@H]12`, the MIC in the assay with Staphylococcus aureus [1] was 1 µg/mL (≈ 1.76 µM); in the assay with Staphylococcus aureus [2], 1 µg/mL (≈ 1.76 µM); against Staphylococcus aureus [3], 1 µg/mL (≈ 1.76 µM); against Enterococcus faecalis [4] it was 1 µg/mL (≈ 1.76 µM); against Enterococcus faecalis [5], 1 µg/mL (≈ 1.76 µM); against Streptococcus pneumoniae [6], 2 µg/mL (≈ 3.51 µM). In addition, the MIC is 4 µg/mL (≈ 7.02 µM) against Streptococcus pneumoniae [7]; > 32 µg/mL against Escherichia coli [8]; > 32 µg/mL in the assay with Escherichia coli [9]; > 32 µg/mL in the assay with Acinetobacter baumannii; > 32 µg/mL against Pseudomonas aeruginosa; > 32 µg/mL against Enterobacter cloacae. The minimum inhibitory concentration (MIC) in the assay with Klebsiella pneumoniae [10] and against Klebsiella pneumoniae [11] was > 32 µg/mL each time.
For the compound `CN(C)[C@@H]1C(O)=C(C(N)=O)C(=O)[C@@]2(O)C(O)=C3C(=O)c4c(cc5ccc(CN(C)S(C)(=O)=O)cc5c4O)C[C@H]3C[C@@H]12`, the MIC in the assay with Staphylococcus aureus [1] was 2 µg/mL (≈ 3.42 µM); against Staphylococcus aureus [2], 2 µg/mL (≈ 3.42 µM); in the assay with Staphylococcus aureus [3], 2 µg/mL (≈ 3.42 µM); in the assay on Enterococcus faecalis [4], 2 µg/mL (≈ 3.42 µM); against Enterococcus faecalis [5] it was 2 µg/mL (≈ 3.42 µM); with Streptococcus pneumoniae [6], 1 µg/mL (≈ 1.71 µM). Also, the minimum inhibitory concentration (MIC) was 4 µg/mL (≈ 6.83 µM) in the assay on Streptococcus pneumoniae [7]; > 32 µg/mL against Escherichia coli [8]; > 32 µg/mL against Escherichia coli [9]; > 32 µg/mL against Acinetobacter baumannii; > 32 µg/mL with Pseudomonas aeruginosa; > 32 µg/mL against Enterobacter cloacae. Also, the minimum inhibitory concentration (MIC) in the assay with Klebsiella pneumoniae [10] and against Klebsiella pneumoniae [11] was > 32 µg/mL in each case.
For the compound `CNCc1ccc2c(N(C)C)c3c(c(O)c2c1)C(=O)C1=C(O)[C@]2(O)C(=O)C(C(N)=O)=C(O)[C@@H](N(C)C)[C@@H]2C[C@@H]1C3`, the minimal inhibitory concentration (MIC) with Staphylococcus aureus [1] worked out at 0.25 µg/mL (≈ 0.454 µM); against Staphylococcus aureus [2] it was 2 µg/mL (≈ 3.63 µM); in the assay on Staphylococcus aureus [3], 0.5 µg/mL (≈ 0.908 µM); against Enterococcus faecalis [4], 0.5 µg/mL (≈ 0.908 µM); against Enterococcus faecalis [5] it was 4 µg/mL (≈ 7.26 µM); against Streptococcus pneumoniae [6] it was 0.125 µg/mL (≈ 0.227 µM). The MIC in the assay with Streptococcus pneumoniae [7] was 0.5 µg/mL (≈ 0.908 µM); in the assay on Escherichia coli [8] it was 2 µg/mL (≈ 3.63 µM); with Escherichia coli [9] it was 32 µg/mL (≈ 58.1 µM); against Acinetobacter baumannii it was 2 µg/mL (≈ 3.63 µM); against Pseudomonas aeruginosa, > 32 µg/mL; with Enterobacter cloacae, 8 µg/mL (≈ 14.5 µM). Also, the MIC turned out to be 4 µg/mL (≈ 7.26 µM) with Klebsiella pneumoniae [10] and 32 µg/mL (≈ 58.1 µM) against Klebsiella pneumoniae [11].
